{"source": "paper PMC5321513", "about": "(Structure (London, England : 1993), 2017)", "key": {"14-3-3 dimer": {"tested_on": "14-3-3 dimer", "test": "Affinity of pHSPB6 dimer to the 14-3-3 dimer", "type": "binding, human", "conditions": "Discussion"}, "14-3-3ζ": {"tested_on": "14-3-3ζ", "conditions": "ref Sluchanko et al., 2011; cited from earlier work"}, "14-3-3σ [1]": {"target": "T1, 14-3-3σ (Homo sapiens, UniProt P31947)", "T1 sequence (P31947 1-231)": "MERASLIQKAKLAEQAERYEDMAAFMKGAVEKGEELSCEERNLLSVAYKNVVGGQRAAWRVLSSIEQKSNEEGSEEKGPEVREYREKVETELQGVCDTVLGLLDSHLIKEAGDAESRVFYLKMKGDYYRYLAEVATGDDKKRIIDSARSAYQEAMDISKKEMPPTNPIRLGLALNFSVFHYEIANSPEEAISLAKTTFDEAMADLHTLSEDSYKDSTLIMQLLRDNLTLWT", "test": "Fluorescence competition titration", "type": "binding", "conditions": "equimolar concentration and 7-fold excess of phosphopeptide; 30°C"}, "14-3-3σ [2]": {"target": "T1, 14-3-3σ", "test": "AEDANS fluorescence titration of pHSPB6AEDANS by 14-3-3σ", "type": "binding", "conditions": "excitation at 336 nm, 4.2 µM pHSPB6AEDANS, 30°C", "summary_of_the_method": "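Full-length HSPB6 was phosphorylated at Ser16 by PKA in vitro and moved into 20 mM HEPES pH 7.5 with 100 mM NaCl. It was reduced with 20 mM DTT for 20 min at room temperature, desalted, then labelled with a 6-fold molar excess of 1,5-I-AEDANS (1 h room temperature, then overnight at 4 °C), reaching 90% labelling. Human 14-3-3σ(1-231) was added stepwise with 5 min equilibration at 30 °C. Excitation was 336 nm and emission was read at 488 nm. Curves were buffer-corrected and fitted to a quadratic equation.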"}, "14-3-3γ": {"target": "T2, 14-3-3γ (Homo sapiens, UniProt P61981)", "T2 sequence (P61981 1-247)": "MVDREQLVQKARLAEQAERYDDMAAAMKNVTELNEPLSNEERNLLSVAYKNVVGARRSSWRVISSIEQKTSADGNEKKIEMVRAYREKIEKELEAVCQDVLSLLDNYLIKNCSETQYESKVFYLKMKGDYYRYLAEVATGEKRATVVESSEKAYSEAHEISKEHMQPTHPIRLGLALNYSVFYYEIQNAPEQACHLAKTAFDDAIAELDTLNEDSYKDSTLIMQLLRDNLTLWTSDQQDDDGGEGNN", "test": "Isothermal titration calorimetry", "type": "binding", "conditions": "30 °C, pH 7.6", "summary_of_the_method": "(§1)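 ITC was run at 30 °C in 20 mM Tris-HCl pH 7.6 with 150 mM NaCl, 0.1 mM EDTA and 2 mM β-mercaptoethanol. 2 μl aliquots of 14-3-3 were injected into a 0.2 ml cell holding the test phosphopeptide: 44 μM peptide titrated with 0.5 mM full-length human 14-3-3γ, or 100 μM peptide titrated with 1 mM 14-3-3σ. Heat of dilution was subtracted before curve fitting. There were at least three repeats with varied concentrations.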"}, "14-3-3σ [3]": {"target": "T1, 14-3-3σ", "test": "Isothermal titration calorimetry", "type": "binding", "conditions": "30 °C, pH 7.6", "summary_of_the_method": "as §1"}, "14-3-3": {"tested_on": "14-3-3", "conditions": "in vitro; ref Sudnitsyna et al., 2012; cited from earlier work"}}, "note": "Where a SMILES comes first, the peptide text is derived from it. [ ]: non-standard residue; d: D form. pS = N[C@@H](COP(=O)(O)O)C(=O)O"}
{"molecule": "pHSPB6: phosphorylated small heat shock protein HSPB6 (HSP20)", "values": [{"measurement": "apparent affinity to the 14-3-3 dimer", "setting": "14-3-3 dimer", "value": "submicromolar apparent affinity"}, {"measurement": "affinity to 14-3-3ζ", "setting": "14-3-3ζ", "value": "micromolar affinity"}]}
{"molecule": "pHSPB6^AEDANS: phosphorylated full-length HSPB6 stoichiometrically labeled at its unique Cys46 residue with 1,5-I-AEDANS", "values": [{"measurement": "14-3-3σ/pHSPB6AEDANS interaction in the presence of phosphopeptide", "setting": "14-3-3σ [1]", "value": "resulted in a saturable curve (Fig.2b), suggestive of a retained 14-3-3σ/pHSPB6^AEDANS interaction"}, {"measurement": "fluorescence peak shift upon titration with 14-3-3σ", "setting": "14-3-3σ [2]", "value": "shifted from 486 to 479 nm"}]}
{"molecule": "CC(C)C[C@H](NC(=O)CNC(=O)[C@@H]1CCCN1C(=O)[C@H](CC(C)C)NC(=O)[C@@H]1CCCN1C(=O)[C@H](C)NC(=O)[C@H](COP(=O)(O)O)NC(=O)[C@H](C)NC(=O)[C@H](CCCNC(=N)N)NC(=O)[C@H](CCCNC(=N)N)NC(=O)[C@H](CC(C)C)NC(=O)[C@@H](N)Cc1c[nH]c2ccccc12)C(=O)N[C@@H](CCCCN)C(=O)O", "note": "[phosphopeptide 11-23] (H-WLRRA[pS]APLPGLK-OH)", "values": [{"measurement": "stoichiometry of binding (ITC)", "setting": "14-3-3γ", "value": "one peptide per 14-3-3 subunit"}, {"measurement": "stoichiometry of binding (ITC)", "setting": "14-3-3σ [3]", "value": "one peptide per 14-3-3 subunit"}]}
{"molecule": "phosphocofilin: phosphocofilin, 14-3-3 complex partner", "values": [{"measurement": "direct 14-3-3/phosphocofilin interaction", "setting": "14-3-3", "value": "could not be confirmed in vitro"}]}
